Laboratory results reported in ChEMBL document CHEMBL1649125, “Efficacy of the novel diamidine compound 2,5-Bis(4-amidinophenyl)- furan-bis-O-Methlylamidoxime (Pafuramidine, DB289) against Trypanosoma brucei rhodesiense infection in vervet monkeys after oral administration” (2009).
Calls of active or inactive are those of the source. The rule behind the calls is not given here.

How the values were obtained:
[1] = test system: Trypanosoma brucei rhodesiense; assay: Antitrypanosomal activity against Trypanosoma brucei rhodesiense infected in vervet monkey assessed as body weight change at 1 mg/kg, po administered on day 7 post infection for 5 days; type: functional
In short: (§1)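 Body weight change is given as percent of the mean preinfection weight (n=3 per group). It was recorded at day 0 p.t., day 28 p.t. and end point. Oral gavage was once daily: 5 days from day 7 p.i., or 10 days from day 28 p.i.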

[2] = test system: Trypanosoma brucei rhodesiense; assay: Antitrypanosomal activity against Trypanosoma brucei rhodesiense infected in vervet monkey assessed as body weight change at 10 mg/kg, po administered on day 7 post infection for 5 days; type: functional; in short: as §1
[3] = test system: Trypanosoma brucei rhodesiense; assay: Antitrypanosomal activity against Trypanosoma brucei rhodesiense infected in vervet monkey assessed as body weight change at 10 mg/kg, po administered on day 14 post infection for 5 days; type: functional
[4] = test system: Trypanosoma brucei rhodesiense; assay: Antimicrobial activity against Trypanosoma brucei rhodesiense infected in vervet monkeys assessed as cure from infection at 1 mg/kg, po administered on day 7 post infection for 5 days; type: functional, organism-based; parameters: dose 1 mg/kg
In short: (§2)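 Vervet monkeys (n=3 per group), infected with T. b. rhodesiense KETRI 2537. Dosed by oral gavage with a suspension once daily for 5 consecutive days from day 7 p.i. Cure meant no trypanosomes over 180 days p.t. in blood (wet film, HCT) or CSF (hemocytometer, centrifugation), with mouse subinoculation of negative samples.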

[5] = test system: Trypanosoma brucei rhodesiense; assay: Antitrypanosomal activity against Trypanosoma brucei rhodesiense infected in vervet monkey 463 assessed as time to detect parasitemia in wet films of blood at 1 mg/kg, po administered on day 7 post infection for 5 days by hematocrit centrifugation technique; type: functional
In short: (§3)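 Parasitemia was monitored from 3 days p.i. in ear-prick or inguinal venous blood. Methods were wet-film microscopy (detection limit 10^5 trypanosomes/ml) and hematocrit centrifugation technique (detection limit 10^3 trypanosomes/ml). Drug was given once daily by oral gavage: 5 days from day 7 p.i., or 10 days from day 28 p.i.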

[6] = test system: Trypanosoma brucei rhodesiense; assay: Antitrypanosomal activity against Trypanosoma brucei rhodesiense infected in vervet monkey 484 assessed as time to detect parasitemia at 1 mg/kg, po administered on day 7 post infection for 5 days; type: functional, organism-based; parameters: dose 1 mg/kg; in short: as §3
[7] = test system: Trypanosoma brucei rhodesiense; assay: Antitrypanosomal activity against Trypanosoma brucei rhodesiense infected in vervet monkey 484 assessed as time to detect parasitemia in wet films of blood at 1 mg/kg, po administered on day 7 post infection for 5 days by hematocrit centrifugation technique; type: functional; in short: as §3
[8] = test system: Trypanosoma brucei rhodesiense; assay: Antitrypanosomal activity against Trypanosoma brucei rhodesiense infected in vervet monkey 485 assessed as time to detect parasitemia in wet films of blood at 1 mg/kg, po administered on day 7 post infection for 5 days by hematocrit centrifugation technique; type: functional; in short: as §3
[9] = test system: Trypanosoma brucei rhodesiense; assay: Antitrypanosomal activity against Trypanosoma brucei rhodesiense infected in vervet monkey 483 assessed as time to detect parasitemia at 3 mg/kg, po administered on day 7 post infection for 5 days; type: functional; in short: as §3
[10] = test system: Trypanosoma brucei rhodesiense; assay: Antitrypanosomal activity against Trypanosoma brucei rhodesiense infected in vervet monkey 483 assessed as time to detect parasitemia in wet films of blood at 3 mg/kg, po administered on day 7 post infection for 5 days by hematocrit centrifugation technique; type: functional; in short: as §3
[11] = test system: Trypanosoma brucei rhodesiense; assay: Antitrypanosomal activity against Trypanosoma brucei rhodesiense infected in vervet monkey 411 assessed as cure from infection at 3 mg/kg, po administered on day 7 post infection for 5 days; type: functional, organism-based; parameters: dose 3 mg/kg; in short: as §2
[12] = test system: Trypanosoma brucei rhodesiense; assay: Antitrypanosomal activity against Trypanosoma brucei rhodesiense infected in vervet monkey 490 assessed as time to detect CSF parasitosis at 10 mg/kg, po administered on day 28 post infection for 10 days measured after 14 to 21 days by microscopy; type: functional
In short: (§4)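 Trypanosomes and white cells in free-flowing CSF were counted by hemocytometer. Negative CSF was centrifuged and re-examined. Samples still negative were inoculated at 0.2 ml intraperitoneally into two mice each. Drug was given once daily by oral gavage: 5 days from day 7 p.i., or 10 days from day 28 p.i.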

[13] = test system: Trypanosoma brucei rhodesiense; assay: Antitrypanosomal activity against Trypanosoma brucei rhodesiense infected in vervet monkey 501 assessed as time to detect parasitemia at 10 mg/kg, po administered on day 28 post infection for 10 days; type: functional; in short: as §3
[14] = test system: Trypanosoma brucei rhodesiense; assay: Antitrypanosomal activity against Trypanosoma brucei rhodesiense infected in vervet monkey 501 assessed as time to detect parasitemia in wet films of blood at 10 mg/kg, po administered on day 28 post infection for 10 days by hematocrit centrifugation technique; type: functional; in short: as §3
[15] = test system: Trypanosoma brucei rhodesiense; assay: Antitrypanosomal activity against Trypanosoma brucei rhodesiense infected in vervet monkey 501 assessed as time to detect CSF parasitosis at 10 mg/kg, po administered on day 28 post infection for 10 days measured after 7 to 14 days; type: functional, organism-based; parameters: dose 10 mg/kg; in short: as §4
[16] = test system: Trypanosoma brucei rhodesiense; assay: Antitrypanosomal activity against Trypanosoma brucei rhodesiense infected in vervet monkey 520 assessed as time to detect CSF parasitosis at 10 mg/kg, po administered on day 28 post infection for 10 days measured after 14 to 21 days by microscopy; type: functional; in short: as §4
[17] = test system: Trypanosoma brucei rhodesiense; assay: Antitrypanosomal activity against Trypanosoma brucei rhodesiense infected in vervet monkey assessed as body weight change at 10 mg/kg, po administered on day 28 post infection for 10 days measured on day 28 post treatment; type: functional; in short: as §1
[18] = test system: Trypanosoma brucei rhodesiense; assay: Antitrypanosomal activity against Trypanosoma brucei rhodesiense infected in vervet monkey assessed as change in packed cell volume at 1 mg/kg, po administered on day 7 post infection for 5 days; type: functional
In short: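 Packed cell volume change is given as percent of the mean preinfection PCV in 3 monkeys. It was recorded at day 0 p.t., day 28 p.t. and end point, after 5 daily oral gavage doses starting day 7 p.i.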

[19] = test system: Trypanosoma brucei rhodesiense; assay: Antitrypanosomal activity against Trypanosoma brucei rhodesiense infected in vervet monkey assessed as change in packed cell volume at 3 mg/kg, po administered on day 7 post infection for 5 days; type: functional
In short: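 Vervet monkeys, three per group, were infected intravenously with T. b. rhodesiense KETRI 2537. From day 7 p.i., a drug suspension was given by oral gavage once daily for 5 consecutive days. Packed cell volume was expressed as % change from the group's mean preinfection value. PCV was read at day 0 p.t., day 28 p.t. and endpoint, with follow-up to 180 days p.t.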

[20] = test system: Trypanosoma brucei rhodesiense; assay: Antitrypanosomal activity against Trypanosoma brucei rhodesiense infected in vervet monkey assessed as change in packed cell volume at 10 mg/kg, po administered on day 14 post infection for 5 days; type: functional
[21] = test system: Trypanosoma brucei rhodesiense; assay: Antitrypanosomal activity against Trypanosoma brucei rhodesiense infected in vervet monkey assessed as change in packed cell volume at 10 mg/kg, po administered on day 28 post infection for 10 days; type: functional
In short: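 Three vervet monkeys were infected intravenously with T. b. rhodesiense KETRI 2537 and treated in late-stage disease. From day 28 p.i., a drug suspension was given by oral gavage once daily for 10 consecutive days. PCV was reported as % change from the mean preinfection value at day 0 p.t., day 28 p.t. and endpoint. Monitoring continued up to 180 days p.t.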

[22] = test system: Trypanosoma brucei rhodesiense; assay: Antitrypanosomal activity against Trypanosoma brucei rhodesiense infected in vervet monkey assessed as change in packed cell volume at 10 mg/kg, po administered on day 14 post infection for 5 days measured on day 28 post treatment; type: functional
[23] = test system: Trypanosoma brucei rhodesiense; assay: Antimicrobial activity against Trypanosoma brucei rhodesiense infected in vervet monkeys assessed as cure from infection at 10 mg/kg, po administered for 10 days
[24] = test system: Trypanosoma brucei rhodesiense; assay: Antitrypanosomal activity against Trypanosoma brucei rhodesiense infected in vervet monkey 471 assessed as time to detect parasitemia in wet films of blood at 10 mg/kg, po administered on day 14 post infection for 5 days by hematocrit centrifugation technique

CONC(=N)c1ccc(-c2ccc(-c3ccc(C(=N)NOC)cc3)o2)cc1 [PAFURAMIDINE] was tested, and the Activity [1] was -2.2%, the Activity [2] was -6.3% and the Activity [3] was -4.2%. For the same molecule, the Activity [4] was “inactive”, the Time [5] was 9 days and the Time [6] was “inactive”. It also gave a Time [7] of 4 days, a Time [8] of 3 days and a Time [9] of 69 days. The Time [10] was 66 days, the Time [11] was “Active” and the Time [12] was 42 days. The Time [13] was 56 days, the Time [14] was 73 days and the Time [15] was “inactive”. The Time [16] was 119 days, the Activity [17] was -8.1% and the Activity [18] was -4.3%. The Activity [19] was -9.4%, the Activity [20] was -25.8% and the Activity [21] was -41.3%. The Activity [22] was -13.5%, the Activity [23] was “inactive” and the Time [24] was 87 days.
